Measurements published in ChEMBL document CHEMBL2396637, “Antagonism of L-type Ca2+ channels CaV1.3 and CaV1.2 by 1,4-dihydropyrimidines and 4H-pyrans as dihydropyridine mimics” (Bioorg Med Chem, 2013).
Calls of active or inactive are those of the source. The rule behind the calls is not given here.

Key:
[1] = biological target: T1, Voltage-dependent L-type calcium channel subunit alpha-1C (Oryctolagus cuniculus, UniProt P15381); experiment: Antagonist activity at rabbit voltage-dependent L-type calcium channel Cav1.2alpha-1C expressed in HEK293 cells by FLIPR assay; format: cell-based
T1 sequence (P15381 whole entry): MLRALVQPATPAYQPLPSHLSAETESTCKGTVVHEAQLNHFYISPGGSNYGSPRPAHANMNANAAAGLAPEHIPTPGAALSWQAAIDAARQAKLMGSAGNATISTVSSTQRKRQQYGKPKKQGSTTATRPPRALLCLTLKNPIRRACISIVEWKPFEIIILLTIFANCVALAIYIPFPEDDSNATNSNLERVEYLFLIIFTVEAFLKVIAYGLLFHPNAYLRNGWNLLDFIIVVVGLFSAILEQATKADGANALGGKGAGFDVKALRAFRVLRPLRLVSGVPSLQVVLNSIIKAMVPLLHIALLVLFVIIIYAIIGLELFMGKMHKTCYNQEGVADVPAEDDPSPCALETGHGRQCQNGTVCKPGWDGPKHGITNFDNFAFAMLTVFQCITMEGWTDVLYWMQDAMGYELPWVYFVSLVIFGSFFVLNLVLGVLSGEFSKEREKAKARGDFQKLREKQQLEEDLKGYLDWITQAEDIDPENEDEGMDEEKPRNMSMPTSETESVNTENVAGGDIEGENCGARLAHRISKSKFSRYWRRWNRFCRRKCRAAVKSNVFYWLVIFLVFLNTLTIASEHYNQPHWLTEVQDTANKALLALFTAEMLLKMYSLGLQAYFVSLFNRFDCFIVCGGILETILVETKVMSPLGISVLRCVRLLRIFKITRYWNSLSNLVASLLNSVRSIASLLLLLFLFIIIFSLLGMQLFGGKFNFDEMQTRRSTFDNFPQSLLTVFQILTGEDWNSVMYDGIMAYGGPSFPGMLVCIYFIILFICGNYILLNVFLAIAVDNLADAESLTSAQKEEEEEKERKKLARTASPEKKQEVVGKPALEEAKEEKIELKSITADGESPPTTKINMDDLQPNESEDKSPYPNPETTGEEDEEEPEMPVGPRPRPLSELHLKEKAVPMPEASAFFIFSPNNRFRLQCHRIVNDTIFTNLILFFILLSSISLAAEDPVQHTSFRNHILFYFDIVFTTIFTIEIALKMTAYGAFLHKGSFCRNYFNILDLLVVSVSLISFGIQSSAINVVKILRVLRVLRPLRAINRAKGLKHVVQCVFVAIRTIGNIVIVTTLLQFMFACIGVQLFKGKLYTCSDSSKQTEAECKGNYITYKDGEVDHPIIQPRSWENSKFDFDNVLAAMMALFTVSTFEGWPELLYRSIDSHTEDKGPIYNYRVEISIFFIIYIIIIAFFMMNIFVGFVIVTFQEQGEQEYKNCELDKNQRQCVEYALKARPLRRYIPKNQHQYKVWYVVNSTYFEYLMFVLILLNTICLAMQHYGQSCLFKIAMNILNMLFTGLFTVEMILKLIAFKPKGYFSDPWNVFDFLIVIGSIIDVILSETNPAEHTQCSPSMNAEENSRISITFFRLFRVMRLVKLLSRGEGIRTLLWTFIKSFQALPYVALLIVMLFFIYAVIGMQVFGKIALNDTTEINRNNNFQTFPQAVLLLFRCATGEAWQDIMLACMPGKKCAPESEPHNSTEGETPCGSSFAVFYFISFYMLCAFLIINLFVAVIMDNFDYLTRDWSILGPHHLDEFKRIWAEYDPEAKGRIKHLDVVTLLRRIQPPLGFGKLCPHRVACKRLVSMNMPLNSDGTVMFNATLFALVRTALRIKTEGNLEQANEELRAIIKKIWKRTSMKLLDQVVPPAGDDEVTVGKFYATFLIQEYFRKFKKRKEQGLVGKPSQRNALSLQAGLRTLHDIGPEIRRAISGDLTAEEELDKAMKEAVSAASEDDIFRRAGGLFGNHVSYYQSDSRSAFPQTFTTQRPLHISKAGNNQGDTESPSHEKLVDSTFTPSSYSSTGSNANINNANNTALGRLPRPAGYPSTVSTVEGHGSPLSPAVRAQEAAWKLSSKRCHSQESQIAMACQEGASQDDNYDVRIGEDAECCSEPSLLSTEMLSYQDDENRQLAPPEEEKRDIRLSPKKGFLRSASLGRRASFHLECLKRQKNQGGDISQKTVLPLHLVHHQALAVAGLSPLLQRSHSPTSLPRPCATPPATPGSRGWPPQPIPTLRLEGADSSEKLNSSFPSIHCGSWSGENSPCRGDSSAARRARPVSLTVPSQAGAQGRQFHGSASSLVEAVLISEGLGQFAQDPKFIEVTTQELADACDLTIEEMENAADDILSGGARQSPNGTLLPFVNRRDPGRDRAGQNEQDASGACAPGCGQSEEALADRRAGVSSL
Outline: (§1)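 HEK293 lines stably expressing rat CaV1.3α1D or rabbit CaV1.2α1C, with rat CaVβ3 and rat CaVα2δ-1 cDNAs used in construction. Calcium influx was read by Fluo-8 fluorescence on a FLIPR Tetra. […] The selectivity ratio is CaV1.3 IC50 over CaV1.2 IC50.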

[2] = biological target: Voltage-dependent L-type calcium channel subunit alpha-1D (Rattus norvegicus, UniProt P27732); experiment: Antagonist activity at rat voltage-dependent L-type calcium channel Cav1.3alpha-1D expressed in HEK293 cells by FLIPR assay; format: cell-based; outline: as §1
Sequence of Voltage-dependent L-type calcium channel subunit alpha-1D (P27732 whole entry): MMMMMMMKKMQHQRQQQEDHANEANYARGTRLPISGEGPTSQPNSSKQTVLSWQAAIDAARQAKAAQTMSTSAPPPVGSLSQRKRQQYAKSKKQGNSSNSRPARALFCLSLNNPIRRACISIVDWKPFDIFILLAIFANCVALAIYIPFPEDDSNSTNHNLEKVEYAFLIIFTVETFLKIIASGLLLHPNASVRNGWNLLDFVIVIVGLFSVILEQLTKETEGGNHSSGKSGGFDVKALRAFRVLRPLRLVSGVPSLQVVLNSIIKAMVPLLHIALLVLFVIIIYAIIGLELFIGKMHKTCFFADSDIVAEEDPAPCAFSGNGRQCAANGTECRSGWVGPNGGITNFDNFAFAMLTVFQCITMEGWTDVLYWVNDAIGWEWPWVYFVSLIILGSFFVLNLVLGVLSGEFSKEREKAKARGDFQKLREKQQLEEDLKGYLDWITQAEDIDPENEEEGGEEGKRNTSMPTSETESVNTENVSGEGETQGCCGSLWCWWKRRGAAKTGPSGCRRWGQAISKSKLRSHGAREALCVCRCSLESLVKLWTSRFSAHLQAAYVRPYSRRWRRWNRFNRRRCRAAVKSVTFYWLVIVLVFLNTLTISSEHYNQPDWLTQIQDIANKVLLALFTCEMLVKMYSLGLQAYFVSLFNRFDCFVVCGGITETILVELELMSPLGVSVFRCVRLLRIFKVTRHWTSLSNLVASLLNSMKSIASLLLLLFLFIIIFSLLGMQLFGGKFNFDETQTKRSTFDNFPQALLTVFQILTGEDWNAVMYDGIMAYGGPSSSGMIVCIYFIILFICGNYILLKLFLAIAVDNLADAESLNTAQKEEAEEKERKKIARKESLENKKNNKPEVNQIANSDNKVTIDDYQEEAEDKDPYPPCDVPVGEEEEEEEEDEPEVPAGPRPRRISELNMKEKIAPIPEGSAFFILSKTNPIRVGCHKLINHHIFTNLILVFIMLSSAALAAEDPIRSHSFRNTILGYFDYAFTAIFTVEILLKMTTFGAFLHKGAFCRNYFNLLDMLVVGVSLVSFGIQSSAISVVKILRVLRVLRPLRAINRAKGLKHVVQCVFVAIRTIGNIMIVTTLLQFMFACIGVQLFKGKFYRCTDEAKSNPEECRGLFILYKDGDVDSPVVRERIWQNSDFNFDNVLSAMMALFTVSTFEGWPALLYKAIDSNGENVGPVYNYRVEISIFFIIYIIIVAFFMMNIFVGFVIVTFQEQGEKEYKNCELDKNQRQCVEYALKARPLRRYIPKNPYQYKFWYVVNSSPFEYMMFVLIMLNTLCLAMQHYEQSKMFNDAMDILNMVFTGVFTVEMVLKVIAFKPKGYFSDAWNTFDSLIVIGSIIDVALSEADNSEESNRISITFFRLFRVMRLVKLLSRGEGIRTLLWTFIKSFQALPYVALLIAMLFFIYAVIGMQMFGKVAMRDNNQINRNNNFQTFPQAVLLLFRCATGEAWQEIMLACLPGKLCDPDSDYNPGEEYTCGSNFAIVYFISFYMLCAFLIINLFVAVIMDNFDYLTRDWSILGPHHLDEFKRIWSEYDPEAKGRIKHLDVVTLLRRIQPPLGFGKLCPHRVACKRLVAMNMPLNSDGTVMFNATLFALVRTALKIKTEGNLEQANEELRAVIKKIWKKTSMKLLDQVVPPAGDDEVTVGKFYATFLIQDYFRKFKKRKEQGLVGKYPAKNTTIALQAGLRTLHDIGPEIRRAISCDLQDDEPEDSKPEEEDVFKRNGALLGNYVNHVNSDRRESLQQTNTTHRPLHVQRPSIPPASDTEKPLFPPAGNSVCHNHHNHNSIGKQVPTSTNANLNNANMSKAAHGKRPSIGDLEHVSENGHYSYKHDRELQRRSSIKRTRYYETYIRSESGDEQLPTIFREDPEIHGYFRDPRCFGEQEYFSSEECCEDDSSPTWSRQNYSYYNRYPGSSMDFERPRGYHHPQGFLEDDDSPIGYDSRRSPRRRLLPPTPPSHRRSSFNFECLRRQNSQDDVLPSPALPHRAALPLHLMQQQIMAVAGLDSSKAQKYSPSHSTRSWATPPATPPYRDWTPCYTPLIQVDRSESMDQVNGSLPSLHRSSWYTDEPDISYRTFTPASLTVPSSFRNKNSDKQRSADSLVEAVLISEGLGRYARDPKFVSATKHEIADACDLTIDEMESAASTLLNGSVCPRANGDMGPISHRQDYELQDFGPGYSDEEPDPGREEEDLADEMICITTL

[3] = Selectivity ratio of IC50 for rabbit voltage-dependent L-type calcium channel Cav1.2alpha-1C to IC50 for rat voltage-dependent L-type calcium channel Cav1.3alpha-1D
[4] = Selectivity ratio of inhibition for rat voltage-dependent L-type calcium channel Cav1.3alpha-1D to inhibition for rabbit voltage-dependent L-type calcium channel Cav1.2alpha-1C at 0.3 uM
[5] = biological target: T1, Voltage-dependent L-type calcium channel subunit alpha-1C; experiment: Antagonist activity at rabbit voltage-dependent L-type calcium channel Cav1.2alpha-1C expressed in HEK293 cells assessed as inhibition of peak barium current at 1 to 10 uM by whole-cell patch-clamp electrophysiology technique; format: cell-based
Outline: (§2)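 Stably transfected HEK293 cells were held on poly-D-lysine coverslips for 24–48 h at 37 °C, then whole-cell voltage-clamped. External solution (mM): 140 NaCl, 1 MgCl2, 10 BaCl2, 10 HEPES, 10 dextrose, 10 sucrose, 20 CsCl, pH 7.4. Ba2+ currents were evoked by a 100 ms step from −80 to 0 mV. Compound was perfused at 1 or 10 µM from a DMSO stock. Percent inhibition of peak current or of end current (last 50 ms) was taken, n = 5, as the median.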

[6] = biological target: Voltage-dependent L-type calcium channel subunit alpha-1D (Rattus norvegicus) (UniProt P27732); experiment: Antagonist activity at rat voltage-dependent L-type calcium channel Cav1.3alpha-1D expressed in HEK293 cells assessed as inhibition of peak barium current at 1 to 10 uM by whole-cell patch-clamp electrophysiology technique; format: cell-based; outline: as §2
Sequence of Voltage-dependent L-type calcium channel subunit alpha-1D (Rattus norvegicus) (P27732 whole entry): as above

[7] = biological target: Voltage-dependent L-type calcium channel subunit alpha-1D (Rattus norvegicus) (UniProt P27732); experiment: Antagonist activity at rat voltage-dependent L-type calcium channel Cav1.3alpha-1D expressed in HEK293 cells assessed as inhibition of end barium current at 1 to 10 uM by whole-cell patch-clamp electrophysiology technique; format: cell-based; outline: as §2
[8] = biological target: T1, Voltage-dependent L-type calcium channel subunit alpha-1C; experiment: Antagonist activity at rabbit voltage-dependent L-type calcium channel Cav1.2alpha-1C expressed in HEK293 cells assessed as inhibition of end barium current at 1 to 10 uM by whole-cell patch-clamp electrophysiology technique; format: cell-based; outline: as §2
[9] = Selectivity ratio of IC50 for rat voltage-dependent L-type calcium channel Cav1.3alpha-1D to IC50 for rabbit voltage-dependent L-type calcium channel Cav1.2alpha-1C
Outline: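 HEK293 lines stably expressing rat CaV1.3α1D or rabbit CaV1.2α1C, with rat CaVβ3 and rat CaVα2δ-1 cDNAs used in construction. Calcium influx was read by Fluo-8 fluorescence on a FLIPR Tetra. The selectivity ratio is CaV1.3 IC50 over CaV1.2 IC50.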

SMILES	IC50 [2] [µM]	IC50 [1] [µM]	Ratio IC50 [3]	further results
COC(=O)C1=C(C)NC(=S)NC1c1cccc([N+](=O)[O-])c1 (configuration not stated)	> 100	55	–	–
CCOC(=O)C1=C(NC(C)=O)OC(C)=C(C(=O)OC)C1c1cccc([N+](=O)[O-])c1 (configuration not stated)	10	4.75	0.5	–
CC(C)OC(=O)C1=C(C(C)C)NC(=O)N(C(=O)OC(C)C)C1c1cccc([N+](=O)[O-])c1 (configuration not stated)	4.31	1.93	0.5	–
CC1=C(C(=O)OC(C)C)C(c2cccc([N+](=O)[O-])c2)NC(=S)N1 (configuration not stated)	15.8	10.7	0.7	–
CC1=C(C(=O)OC(C)C)[C@H](c2cccc([N+](=O)[O-])c2)N(C(=O)OC(C)C)C(=O)N1	1.96	3.07	1.6	–
COC(=O)C1=C(C(C)C)NC(=O)N(C(=O)C(C)C)C1c1cccc([N+](=O)[O-])c1 (configuration not stated)	> 100	56.6	–	–
CC1=C(C(=O)OC(C)C)[C@@H](c2cccc([N+](=O)[O-])c2)N(C(=O)OC(C)C)C(=O)N1	0.51	1.02	2.1	inhibition (INH) [5]: Active; inhibition [6]: Active; inhibition [7]: Active; inhibition (INH) [8]: Active
CC1=C(C(=O)OC(C)C)C(c2cccc([N+](=O)[O-])c2)NC(=O)N1 (configuration not stated)	46.6	58.1	–	–
COC(=O)C1=C(C)NC(=O)NC1c1cccc([N+](=O)[O-])c1 (configuration not stated)	18.9	11.7	0.6	–
COC(=O)N1C(=O)N(C(=O)OC)C(c2cccc([N+](=O)[O-])c2)C(C(=O)OC(C)C)=C1C (configuration not stated)	5.88	6.13	1.1	–
CCOC(=O)N1C(=O)NC(C(C)C)=C(C(=O)OC)C1c1cccc([N+](=O)[O-])c1 (configuration not stated)	24.5	14.8	0.6	–
COC(=O)N1C(SC)=NC(C)=C(C(=O)OC(C)C)C1c1cccc([N+](=O)[O-])c1 (configuration not stated)	10.7	5.54	0.4	–
CC1=C(C(=O)OC(C)C)C(c2cccc([N+](=O)[O-])c2)N(C(=O)C(C)C)C(=O)N1 (configuration not stated)	0.99	0.5	0.5	–
COC(=O)C1=C(C(C)C)NC(=O)N(C(=O)OC(C)C)C1c1cccc([N+](=O)[O-])c1 (configuration not stated)	10.1	10.4	1	–
CCOC(=O)N1C(=O)N(C(=O)OCC)C(c2cccc([N+](=O)[O-])c2)C(C(=O)OC)=C1C(C)C (configuration not stated)	13.9	13.9	–	Ratio IC50 [9]: 1
CSC1=NC(c2cccc([N+](=O)[O-])c2)C(C(=O)OC(C)C)=C(C)N1 (configuration not stated)	1.86	0.42	0.2	–
COC(=O)C1=C(C)N=C(SC)NC1c1cccc([N+](=O)[O-])c1 (configuration not stated)	10.6	3.29	0.3	–
COC(=O)C1=C(C)N=C(SC)N(C(=O)OC(C)C)C1c1cccc([N+](=O)[O-])c1 (configuration not stated)	5.58	16.1	3	–
COC(=O)SC1=NC(C)=C(C(=O)OC(C)C)C(c2cccc([N+](=O)[O-])c2)N1C(=O)OC (configuration not stated)	1.11	1.02	0.9	–
CC1=C(C(=O)OC(C)C)C(c2cccc([N+](=O)[O-])c2)N(C(=O)OC(C)C)C(=O)N1 (racemic)	0.66	0.64	1	–
CCOC(=O)C1=C(N)OC(C)=C(C(=O)OC)C1c1cccc([N+](=O)[O-])c1 (configuration not stated)	2.72	0.58	0.2	–
COC(=O)C1=C(C(C)C)NC(=O)NC1c1cccc([N+](=O)[O-])c1 (configuration not stated)	> 100	> 100	–	–

More lines, main results first:

IC50 [2] [µM]	SMILES	IC50 [1] [µM]	Ratio IC50 [3]	further results
13.6	COC(=O)C1=C(C)OC(NC(C)=O)=C(C(=O)OC(C)C)C1c1cccc([N+](=O)[O-])c1 (configuration not stated)	6.11	0.5	–
9.95	CCOC(=O)C1=C(NC(=O)C(C)C)OC(C)=C(C(=O)OC)C1c1cccc([N+](=O)[O-])c1 (configuration not stated)	4.23	0.4	–
3.25	CNC1=NC(C)=C(C(=O)OC(C)C)C(c2cccc([N+](=O)[O-])c2)N1C(=O)OC (configuration not stated)	2.45	0.8	–
1.39	CC1=C(C(=O)OC(C)C)C(c2cccc([N+](=O)[O-])c2)C(C(=O)OC(C)C)=C(N)O1 (configuration not stated)	0.86	0.6	–
0.221	COC(=O)C1=C(C)NC(C)=C(C(=O)OC(C)C)C1c1cccc2nonc12 (configuration not stated) [ISRADIPINE]	0.107	0.5	Selectivity ratio [4]: 0.69
4.6	COC(=O)C1=C(C)NC(=O)N(C(=O)OC(C)C)C1c1cccc([N+](=O)[O-])c1 (configuration not stated)	2.48	0.6	–
0.55	COC(=O)N1C(=S)NC(C)=C(C(=O)OC(C)C)C1c1cccc([N+](=O)[O-])c1 (racemic)	0.35	0.6	–
0.56	COC(=O)N1C(=S)NC(C)=C(C(=O)OC(C)C)[C@H]1c1cccc([N+](=O)[O-])c1	0.5	0.9	–
2.96	COC(=O)N1C(=O)NC(C)=C(C(=O)OC(C)C)C1c1cccc([N+](=O)[O-])c1 (racemic)	2.48	0.9	–
35.1	COC(=O)N1C(=O)NC(C)=C(C(=O)OC(C)C)[C@@H]1c1cccc([N+](=O)[O-])c1	21.7	0.6	–
1.91	COC(=O)N1C(=O)NC(C)=C(C(=O)OC(C)C)[C@H]1c1cccc([N+](=O)[O-])c1	2.36	1.2	–
1.82	COC(=O)C1=C(C)OC(N)=C(C(=O)OC(C)C)C1c1cccc([N+](=O)[O-])c1 (configuration not stated)	0.41	0.2	–
12.8	COC(=O)N1C(=S)NC(C)=C(C(=O)OC(C)C)[C@@H]1c1cccc([N+](=O)[O-])c1	9.87	0.8	–
4.22	CNC1=NC(C)=C(C(=O)OC)C(c2cccc([N+](=O)[O-])c2)N1C(=O)OC(C)C (configuration not stated)	1.81	0.4	–
0.88	COC(=O)C1=C(C)NC(=S)N(C(=O)OC(C)C)C1c1cccc([N+](=O)[O-])c1 (configuration not stated)	0.17	0.2	–
